# Measured values pooled from the literature.
# Each line is one published result; the experiments were not run side by side.
# Target: TGF-beta receptor type-2 (TGFBR2, Homo sapiens, UniProt P37173)
Structure (SMILES),read-out,technique,concentration,remaining binding [%]
CN(C)c1ncc(F)c(-c2cnn3ncccc23)n1,binding,,1 µM,100
COc1cccc(CNC(=O)c2nc3scc(COCc4ccc(C(=O)O)cc4)c3c(=O)[nH]2)c1,cell-free assay,competition with immobilised ligand,1 µM,97
O=C(NCCCN1CCOCC1)c1ccc(Nc2nccc(-c3cc4ccccc4s3)n2)cc1,binding,competition with immobilised ligand,1 µM,64
COc1ccc2c(O[C@@H]3C[C@H]4C(=O)N[C@]5(C(=O)O)CC5/C=C\CCCCC[C@H](NC(=O)OC5CCCC5)C(=O)N4C3)cc(-c3csc(NC(=O)C(C)C)n3)nc2c1C (stereo partly drawn),cell-free assay,competition with immobilised ligand,1 µM,93
O=C(Nc1c[nH]nc1C(=O)NC1CCNCC1)c1cc(F)cc(F)c1,binding,competition with immobilised ligand,1 µM,90
COc1cnc(Nc2cccc(S(N)(=O)=O)c2)nc1N1CCN(c2ccccc2)CC1,binding,competition with immobilised ligand,1 µM,100
CO[C@@H](C)c1c(Nc2ccc([C@@H](N(C)C(=O)C3CCS(=O)(=O)CC3)C(F)(F)F)cc2)cnc2cc(Cl)nn12,cell-free assay,competition with immobilised ligand,1 µM,100
C[C@@H](c1ccc(-n2cnc3c(N)ncnc32)cc1)N1CCc2nn(C)c(Cc3ccccc3)c2C1=O,binding,competition with immobilised ligand,0.1 µM,84
Cc1cnn2ncc(-c3ccnc(N(C)C)n3)c2c1,binding,,1 µM,80
COc1cnc(Nc2cccc(S(N)(=O)=O)c2)nc1N1CCN(c2ccccc2)C(=O)C1,binding,competition with immobilised ligand,1 µM,100
c1cncc(-c2cccc(Nc3nccc(NC4CCCCC4)n3)c2)c1,binding,competition with immobilised ligand,10 µM,30
O=C(c1ccc(Nc2nccc(-c3cc4ccccc4s3)n2)cc1)N1CCC(N2CCCC2)CC1,binding,competition with immobilised ligand,1 µM,88
CC1CCCN1c1nccc(-c2cnn3ncccc23)n1 (stereo not drawn),binding,,1 µM,100
CC1=C(C#N)C(c2ccc3c(c2)c(NC(=O)c2ccccc2C)nn3C)C(C#N)=C(C)N1,cell-free assay,competition with immobilised ligand,1 µM,99
O=C(c1ccc(Nc2ncc(Cl)c(-c3cc4ccccc4s3)n2)cc1)N1CCC(N2CCCC2)CC1,binding,competition with immobilised ligand,1 µM,84
c1cnn2ncc(-c3ccnc(N4CCC45COC5)n3)c2c1,binding,,1 µM,36
COc1cc(-c2cn(C3CCc4c(F)cccc4N(CC(F)(F)F)C3=O)nn2)ccc1-n1cnc(C)c1 (stereo not drawn),cell-free assay,competition with immobilised ligand,1 µM,100
C[C@H]1CCN(c2nccc(-c3cnn4ncccc34)n2)C1,binding,,1 µM,60
O=C(NS(=O)(=O)c1ccc(NCC2CCOCC2)c([N+](=O)[O-])c1)c1ccc(N2CCN(Cc3ccc(C(F)(F)F)cc3-c3ccc(Cl)cc3)CC2)cc1Oc1cnc2[nH]ccc2c1,cell-free assay,competition with immobilised ligand,1 µM,76
COc1ccnn2ncc(-c3ccnc(N(C)C)n3)c12,binding,,1 µM,100
C=CC(=O)N1CCC(C(=O)NCC(=O)N2CCN(c3nc(-c4cnc(N)nc4C(F)F)nc(N4CCOCC4)n3)CC2)CC1,binding,competition with immobilised ligand,1 µM,88
